Source: publication PMC11001196 (Microbial Biotechnology, 2024)
Like-named read-outs stand apart in the source and are kept apart here. One block for each molecule: values may come before it.

Tests used:
[1] = target: FS6 acid phosphatase (class C acid phosphatase, histidine-tagged recombinant FS6); assay: AUC
FS6 = assay: spectrophotometric kinetics, Lineweaver-Burk; type: biochemical, metagenome; conditions: pH 5.5, 25 °C, HAM poly-buffer
In short: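 Purified metagenome-derived acid phosphatase (imidazole-gradient eluted, dialysed into MES/HEPES/acetate buffer with 150 mM NaCl) at 0.1-1 µM in 0.1 mL HAM poly-buffer (40 mM HEPES, 40 mM acetic acid, 40 mM MES). […] at 0 to 0.22 mM; hydrolysis followed spectrophotometrically. Vmax and Km derived from Michaelis–Menten analysis and Lineweaver–Burk double-reciprocal plots.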

Molecule: FS6 acid phosphatase (class C acid phosphatase, histidine-tagged recombinant FS6) (enzyme)
- stoichiometry N [1]: 10

- Km (FS6; read-out: UMP-5’ / Km): 180 ± 130 µM
Molecule: O=c1ccn([C@@H]2O[C@H](COP(=O)(O)O)[C@@H](O)[C@H]2O)c(=O)[nH]1 [uridine 5'-monophosphate]

- Km (FS6; read-out: pNPP / Km): 40 ± 10 µM
Molecule: O=[N+]([O-])c1ccc(OP(=O)(O)O)cc1 [p-nitrophenyl phosphate]

- Km (FS6; read-out: GMP-5’ / Km): 220 ± 20 µM
Molecule: Nc1nc2c(ncn2[C@@H]2O[C@H](COP(=O)(O)O)[C@@H](O)[C@H]2O)c(=O)[nH]1 [guanosine 5'-monophosphate]

- Km (FS6; read-out: AMP-5’ / Km): 180 ± 70 µM
Molecule: Nc1ncnc2c1ncn2[C@@H]1O[C@H](COP(=O)(O)O)[C@@H](O)[C@H]1O [adenosine 5'-monophosphate]
